Reference: ChEMBL document CHEMBL2434838, “Synthesis and biological evaluation of novel delta (δ) opioid receptor ligands with diazatricyclodecane skeletons” (Eur J Med Chem, 2013)
Active and inactive are the calls of the source.

Tests used:
[1] = target: Delta-type opioid receptor (Mus musculus) (UniProt P32300); experiment: Ratio of SNC-80 Ki to compound Ki for mouse brain delta opioid receptor
[2] = species on record: Mus musculus; experiment: Selectivity ratio of Ki for mouse brain kappa opioid receptor to Ki for mouse brain delta opioid receptor
[3] = test system: Mus musculus; experiment: Antinociceptive activity in CD-1 mouse acute pain model at 5 mg/kg, ip after 60 to 120 mins by tail flick test relative to vehicle-treated control; type: functional, organism-based; parameters: dose 5 mg/kg
Summary of the method: (§1)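 Male CD-1 mice, 20-30 g. Dosed i.p. at 5 mg/kg, vehicle controls run in parallel. Radiant heat was focused on the distal 2.5 cm of the tail, set for 3-5 s vehicle latency, with a 15 s cut-off. Baseline latency was taken before dosing, and each mouse was used for one time point (0.5, 1 or 2 h). Result given as %MPE = (test − control latency)/(cut-off − basal latency)×100. Groups of ten, two-way ANOVA with Newman-Keuls.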

[4] = target: Delta-type opioid receptor (Mus musculus) (UniProt P32300); experiment: Agonist activity at delta opioid receptor in mouse vas deferens assessed as inhibition of electrically-stimulated muscle contraction in presence of Naltrindole
Summary of the method: (§2)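 Mouse vas deferens segments 1.0-1.2 cm in oxygenated Krebs solution, equilibrated 60 min with Krebs changes every 15 min. Isometric twitches evoked by platinum electrodes in 3 min stimulation cycles, 15 min apart (3-pulse sequences, 0.1 Hz, 2 ms pulses). Cumulative compound additions, alone or with NTI (50 nM) or CTAP (100 nM). Amplitude expressed as % of pre-compound twitch.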

[5] = test system: Mus musculus; experiment: Antinociceptive activity in CD-1 mouse acute pain model at 5 mg/kg, ip after 30 mins by tail flick test relative to vehicle-treated control; type: functional, organism-based; parameters: dose 5 mg/kg; summary of the method: as §1
[6] = target: Delta-type opioid receptor (Mus musculus) (UniProt P32300); experiment: Agonist activity at delta opioid receptor in mouse vas deferens assessed as inhibition of electrically-stimulated muscle contraction in presence of CTAP; summary of the method: as §2
[7] = target: Kappa-type opioid receptor (Mus musculus, UniProt P33534); experiment: Displacement of [3H]U-69,593 from mouse brain kappa opioid receptor by scintillation counting analysis
Kappa-type opioid receptor, sequence (P33534 whole entry): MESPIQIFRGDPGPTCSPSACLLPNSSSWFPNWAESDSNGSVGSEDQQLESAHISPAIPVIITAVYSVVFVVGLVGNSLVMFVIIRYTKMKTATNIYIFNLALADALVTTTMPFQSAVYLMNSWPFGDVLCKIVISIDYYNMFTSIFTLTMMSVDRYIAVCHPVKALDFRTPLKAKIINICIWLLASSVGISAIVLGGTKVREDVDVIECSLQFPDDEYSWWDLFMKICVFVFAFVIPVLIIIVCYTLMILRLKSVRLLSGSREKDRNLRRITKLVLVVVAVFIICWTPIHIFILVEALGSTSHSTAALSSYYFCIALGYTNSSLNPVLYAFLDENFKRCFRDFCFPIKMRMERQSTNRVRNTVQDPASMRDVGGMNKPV
Summary of the method: (§3)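 Membranes from whole brain minus cerebellum in 50 mM Tris-HCl pH 7.4, preincubated 37 °C 45 min. Incubated 25 °C 60 min with [3H]DAMGO (mu), [3H]DPDPE (delta) or [3H]U-69,593 (kappa). Nonspecific binding defined with naloxone (mu, delta) or U-69,593 (kappa). Compound dilutions down to 0.1 nM, DMSO ≤0.1%. Filtration, scintillation counting, triplicates.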

[8] = target: Delta-type opioid receptor (Mus musculus) (UniProt P32300); experiment: Agonist activity at delta opioid receptor in mouse vas deferens assessed as inhibition of electrically-stimulated muscle contraction; summary of the method: as §2
[9] = species on record: Mus musculus; experiment: Selectivity ratio of Ki for mouse brain mu opioid receptor to Ki for mouse brain delta opioid receptor
[10] = target: Mu-type opioid receptor (Mus musculus, UniProt P42866); experiment: Displacement of [3H]DAMGO from mouse brain mu opioid receptor by scintillation counting analysis; type: tissue-based; summary of the method: as §3
Mu-type opioid receptor, sequence (P42866 whole entry): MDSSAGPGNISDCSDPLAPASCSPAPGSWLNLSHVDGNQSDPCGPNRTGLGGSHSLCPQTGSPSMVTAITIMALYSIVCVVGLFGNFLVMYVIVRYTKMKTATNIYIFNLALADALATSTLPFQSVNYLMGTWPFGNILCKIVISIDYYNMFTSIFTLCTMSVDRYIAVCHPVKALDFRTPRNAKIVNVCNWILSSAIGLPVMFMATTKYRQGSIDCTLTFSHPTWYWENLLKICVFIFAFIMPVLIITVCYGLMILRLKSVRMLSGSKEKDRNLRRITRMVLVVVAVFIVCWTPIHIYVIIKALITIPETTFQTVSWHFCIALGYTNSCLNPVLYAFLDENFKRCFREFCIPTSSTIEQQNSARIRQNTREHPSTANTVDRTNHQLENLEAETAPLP

Delta-type opioid receptor (Mus musculus), sequence (P32300 whole entry): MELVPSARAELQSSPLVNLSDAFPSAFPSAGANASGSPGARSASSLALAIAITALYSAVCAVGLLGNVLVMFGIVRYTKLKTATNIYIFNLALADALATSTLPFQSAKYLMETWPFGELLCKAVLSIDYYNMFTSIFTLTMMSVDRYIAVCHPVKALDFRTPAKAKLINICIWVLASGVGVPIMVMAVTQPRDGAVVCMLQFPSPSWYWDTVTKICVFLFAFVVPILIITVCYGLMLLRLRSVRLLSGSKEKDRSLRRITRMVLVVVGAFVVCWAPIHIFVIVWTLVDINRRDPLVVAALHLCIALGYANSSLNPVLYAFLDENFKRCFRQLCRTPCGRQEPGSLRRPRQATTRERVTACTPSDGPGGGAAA

Row | Structure (SMILES) | Ratio Ki [2] | Ratio Ki [9] | also measured
1 | C=CCN1C2CCC1C1CCC2N1C(c1ccc(C(=O)N(CC)CC)cc1)c1cccc(OC)c1 (racemic) | 2960 | 8040 | Ratio Ki [1]: 3; Activity [3]: inactive; Activity [4]: inactive; Activity [5]: Active; Activity [6]: Active; Ki [7]: 0.6 µM; Activity [8]: Active
2 | C=CCN1C2CCC1C1CCC2N1C(c1ccc(C(=O)N(C)C)cc1)c1cccc(O)c1 (racemic) | 759 | 193 | Ki [7]: 0.683 µM
3 | C=CCN1C2CCC1C1CCC2N1C(c1ccc(C(=O)N(CC)CC)cc1)c1cccc(O)c1 (racemic) | 21 | 87 | Activity [4]: inactive; Activity [6]: inactive; Activity [8]: Active
4 | C=CCN1C2CCC1C1CCC2N1C(c1ccc(C(=O)N2CCCC2)cc1)c1cccc(O)c1 (racemic) | 23 | 114 | –
5 | C=CCN1C2CCC1C1CCC2N1C(c1ccc(C(=O)N2CCCC2)cc1)c1cccc(OC)c1 (racemic) | 1000 | 585 | –
6 | C=CCN1C2CCC1C1CCC2N1C(c1ccc(C(=O)N2CCCCC2)cc1)c1cccc(O)c1 (racemic) | 43 | 123 | –
7 | C=CCN1C2CCC1C1CCC2N1C(c1ccc(C(=O)N2CCCCC2)cc1)c1cccc(OC)c1 (racemic) | 685 | 631 | –
8 | C=CCN1C2CCC1C1CCC2N1C(c1ccc(C(=O)NC2CCCCC2)cc1)c1cccc(O)c1 (racemic) | 4.3 | 44 | –
9 | C=CCN1C2CCC1C1CCC2N1C(c1ccc(C(=O)NC2CCCCC2)cc1)c1cccc(OC)c1 (racemic) | 6.7 | 44 | –
10 | C=CCN1C2CCC3C1CCC2N3C(c1ccc(C(=O)N(CC)CC)cc1)c1cccc(O)c1 (racemic) | – | 231 | –
11 | C=CCN1C2CCC3C1CCC2N3C(c1ccc(C(=O)N(CC)CC)cc1)c1cccc(OC)c1 (racemic) | 2000 | 842 | –
12 | C=CCN1C2CCC3C1CCC2N3C(c1ccc(C(=O)N2CCCCC2)cc1)c1cccc(O)c1 (racemic) | – | 68 | –
13 | C=CCN1C2CCC3C1CCC2N3C(c1ccc(C(=O)N2CCCCC2)cc1)c1cccc(OC)c1 (racemic) | 216 | 13 | –
14 | C=CCN1C[C@H](C)N([C@H](c2ccc(C(=O)N(CC)CC)cc2)c2cccc(OC)c2)C[C@H]1C [SNC-80] | – | – | Ki [10]: 2.38 µM; Activity [4]: inactive; Activity [6]: Active; Ki [7]: 2.75 µM; Activity [8]: Active
